Assay results taken from ChEMBL document CHEMBL3525985, “Regiospecificity and stereospecificity of human UDP-glucuronosyltransferases in the glucuronidation of estriol, 16-epiestriol, 17-epiestriol, and 13-epiestradiol” (Drug Metab Dispos, 2013).
One block for each compound: values may come before it.

Assays:
Assay type in all cases: ADME
[1] = target: T1, UDP-glucuronosyltransferase 2B4 (Homo sapiens, UniProt P06133); experiment: Drug metabolism assessed as recombinant human C-terminal His-tagged UGT2B4-mediated 17-epiestriol-17-glucuronide formation at 200 uM after 15 to 60 mins by HPLC analysis in presence of UDPGA; conditions: recombinant enzyme
T1 sequence (P06133 whole entry): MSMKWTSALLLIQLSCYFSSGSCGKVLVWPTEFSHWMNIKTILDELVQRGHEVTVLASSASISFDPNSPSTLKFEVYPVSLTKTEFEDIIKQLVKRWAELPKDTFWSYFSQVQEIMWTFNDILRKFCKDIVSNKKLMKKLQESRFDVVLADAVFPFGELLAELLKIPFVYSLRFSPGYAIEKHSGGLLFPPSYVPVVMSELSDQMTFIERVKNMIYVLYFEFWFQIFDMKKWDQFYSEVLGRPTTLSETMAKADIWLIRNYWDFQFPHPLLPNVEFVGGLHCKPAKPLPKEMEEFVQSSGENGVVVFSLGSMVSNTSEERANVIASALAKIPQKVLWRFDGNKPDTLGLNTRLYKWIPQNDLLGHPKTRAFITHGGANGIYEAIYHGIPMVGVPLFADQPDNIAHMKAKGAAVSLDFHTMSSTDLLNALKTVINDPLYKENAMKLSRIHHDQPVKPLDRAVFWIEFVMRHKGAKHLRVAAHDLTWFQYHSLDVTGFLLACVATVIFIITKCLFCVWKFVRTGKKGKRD
How it was run: (§1)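 Screening at a single substrate concentration of 200 μM, in triplicate. The reaction used 5 or 50 µg of UGT-enriched insect cell membranes in 50 mM phosphate pH 7.4 with 10 mM MgCl₂ and 5 mM UDPGA, 10% final DMSO. Incubation was 15–60 min at 37°C. Perchloric acid stopped the reaction and supernatants were analysed by HPLC. Controls lacked UDPGA. Rates were normalized to relative UGT expression level.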

[2] = Drug metabolism in human intestine microsomes assessed as 17-epiestriol-17-glucuronide formation after 15 to 60 mins by Michaelis-Menten equation analysis in presence of UDPGA
How it was run: (§2)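 Pooled human intestine microsomes (6 donors), 0.5 or 10 µg, with alamethicin at 5% of total protein. Incubated with 50 mM phosphate pH 7.4, 10 mM MgCl₂, 5 mM UDPGA and 10% DMSO for 15–60 min at 37°C. Each glucuronide regioisomer quantified by HPLC, in triplicate, with substrate consumption at or below 10%.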

[3] = target: T2, UDP-glucuronosyltransferase 2B17 (Homo sapiens, UniProt O75795); experiment: Drug metabolism assessed as recombinant human C-terminal His-tagged UGT2B17-mediated 17-epiestriol glucuronide metabolite formation after 15 to 60 mins by HPLC analysis in presence of UDPGA; conditions: recombinant enzyme
T2 sequence (O75795 whole entry): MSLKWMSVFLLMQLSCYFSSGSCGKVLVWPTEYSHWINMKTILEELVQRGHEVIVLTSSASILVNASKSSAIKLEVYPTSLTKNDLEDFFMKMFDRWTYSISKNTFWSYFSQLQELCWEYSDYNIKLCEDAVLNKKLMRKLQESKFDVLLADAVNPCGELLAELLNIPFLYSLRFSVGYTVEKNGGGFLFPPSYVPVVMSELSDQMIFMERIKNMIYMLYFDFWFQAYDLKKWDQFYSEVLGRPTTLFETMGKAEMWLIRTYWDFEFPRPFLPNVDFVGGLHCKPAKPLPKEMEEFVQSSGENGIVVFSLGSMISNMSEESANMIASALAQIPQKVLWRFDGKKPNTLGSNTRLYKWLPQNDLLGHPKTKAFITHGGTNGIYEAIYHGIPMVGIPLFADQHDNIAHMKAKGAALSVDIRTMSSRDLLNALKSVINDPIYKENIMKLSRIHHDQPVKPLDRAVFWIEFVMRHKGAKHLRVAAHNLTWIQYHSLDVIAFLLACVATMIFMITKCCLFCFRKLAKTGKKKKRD

[4] = target: T3, UDP-glucuronosyltransferase 1A1 (Homo sapiens, UniProt P22309); experiment: Drug metabolism assessed as recombinant human C-terminal His-tagged UGT1A1-mediated 16-epiestriol-3-glucuronide formation after 15 to 60 mins by Michaelis-Menten equation analysis in presence of UDPGA; conditions: recombinant enzyme
T3 sequence (P22309 whole entry): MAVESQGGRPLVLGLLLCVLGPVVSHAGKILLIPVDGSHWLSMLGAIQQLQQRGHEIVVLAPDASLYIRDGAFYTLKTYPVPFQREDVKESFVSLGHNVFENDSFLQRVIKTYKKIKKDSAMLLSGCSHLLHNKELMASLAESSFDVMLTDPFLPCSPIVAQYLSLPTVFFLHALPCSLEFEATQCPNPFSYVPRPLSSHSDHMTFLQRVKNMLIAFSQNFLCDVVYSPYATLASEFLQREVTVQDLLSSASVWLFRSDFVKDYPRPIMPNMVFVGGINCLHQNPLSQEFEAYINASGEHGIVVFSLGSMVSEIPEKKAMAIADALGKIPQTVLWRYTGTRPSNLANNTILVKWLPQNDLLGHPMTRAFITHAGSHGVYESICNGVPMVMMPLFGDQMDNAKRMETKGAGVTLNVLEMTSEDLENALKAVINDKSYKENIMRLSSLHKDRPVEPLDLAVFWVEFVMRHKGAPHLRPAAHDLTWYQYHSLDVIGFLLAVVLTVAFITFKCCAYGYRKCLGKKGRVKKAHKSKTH

[5] = target: T4, UDP-glucuronosyltransferase 2A1 (Homo sapiens, UniProt P0DTE4); experiment: Drug metabolism assessed as recombinant human C-terminal His-tagged UGT2A1-mediated estradiol-3-glucuronide/estradiol-17-glucuronide formation at 200 uM after 15 to 60 mins by HPLC analysis in presence of UDPGA; conditions: recombinant enzyme; how it was run: as §1
T4 sequence (P0DTE4 whole entry): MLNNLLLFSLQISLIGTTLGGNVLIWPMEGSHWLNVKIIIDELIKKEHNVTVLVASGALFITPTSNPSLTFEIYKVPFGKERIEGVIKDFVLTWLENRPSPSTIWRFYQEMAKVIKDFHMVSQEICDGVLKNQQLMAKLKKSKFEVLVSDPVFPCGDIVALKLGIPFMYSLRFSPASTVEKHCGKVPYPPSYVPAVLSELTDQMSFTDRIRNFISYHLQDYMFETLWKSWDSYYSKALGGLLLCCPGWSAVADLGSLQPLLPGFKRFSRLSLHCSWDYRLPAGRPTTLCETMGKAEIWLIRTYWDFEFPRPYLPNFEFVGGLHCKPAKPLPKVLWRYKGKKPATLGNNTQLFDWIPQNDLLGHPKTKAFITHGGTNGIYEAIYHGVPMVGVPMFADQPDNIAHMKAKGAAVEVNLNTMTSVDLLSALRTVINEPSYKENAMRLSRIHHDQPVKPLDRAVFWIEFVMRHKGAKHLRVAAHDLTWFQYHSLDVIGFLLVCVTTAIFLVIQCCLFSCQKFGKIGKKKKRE

[6] = Drug metabolism in human intestine microsomes assessed as estriol-17-glucuronide formation after 15 to 60 mins by Michaelis-Menten equation analysis in presence of UDPGA; how it was run: as §2

Drug metabolism [1]: metabolite_detected | Km [2]: 1.3 µM | Vmax [2]: 1633 pmol/min/mg | Drug metabolism [3]: metabolite_not_detected
SMILES: C[C@]12CC[C@@H]3c4ccc(O)cc4CC[C@H]3[C@@H]1C[C@@H](O)[C@H]2O

Drug metabolism [4]: 0.5 pmol/min/mg
SMILES: C[C@]12CC[C@@H]3c4ccc(O)cc4CC[C@H]3[C@@H]1C[C@H](O)[C@@H]2O [EPIESTRIOL]

Drug metabolism [5]: metabolite_detected
SMILES: C[C@]12CC[C@@H]3c4ccc(O)cc4CC[C@H]3[C@@H]1CC[C@@H]2O [ESTRADIOL]

Km [6]: 1120 µM | Vmax [6]: 2095 pmol/min/mg
SMILES: C[C@]12CC[C@@H]3c4ccc(O)cc4CC[C@H]3[C@@H]1C[C@@H](O)[C@@H]2O [ESTRIOL]
